From ChEMBL document CHEMBL1140921, “Discovery of novel Myc-Max heterodimer disruptors with a three-dimensional pharmacophore model” (J Med Chem, 2009)
Calls of active or inactive are those of the source. No cut-off for these calls is given here.

Key:
[1] = Inhibition of 6-His tagged recombinant c-Myc353-437 gene binding to Max(S) protein assessed as disruption of heterodimer formation by circular dichroism assay
Outline: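 Circular dichroism on equimolar c-Myc and Max (1.5 µM each), with helical content read as ellipticity at 222 nm. Compounds were screened at 200 µM (average of three independent trials), then titrated over a concentration range. The fitted Kcomp was multiplied by the independently determined c-Myc–Max dissociation constant to estimate affinity for c-Myc monomer. Triplicate.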

HL-60 = test: Cytotoxicity against human HL60 cells by MTS assay; type: functional, cell-based
Outline: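 HL60 cell growth dose-response profiles; IC50 calculated from the profile on day 5 after compound addition.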

[2] = Cytotoxicity against rat c-Myc knockout KO-HMG cells overexpressing HMGA1b by MTS assay; type: cell-based

Compound | IC50 [1] | IC50 (HL-60) | also measured
CCCCOC(=O)CCN1C(=O)/C(=C/c2ccc(CC)cc2)SC1=S | 10 µM |  | 
O=C1NC(=S)S/C1=C\c1ccc(O)cc1 |  |  | Activity [1]: inactive
CC(C)c1ccc(/C=C2\SC(=S)NC2=O)cc1 | 38 µM |  | 
O=C1NC(=S)S/C1=C\c1ccc(O)c(O)c1 | 23 µM |  | 
CN(C)c1ccc(/C=C2\SC(=S)NC2=O)cc1 |  |  | Activity [1]: inactive
O=C1NC(=S)S/C1=C\c1ccc(Cl)cc1 | 41 µM |  | 
Cc1ccc(C)c(OCN2Cc3ccccc3C2C=O)c1 (stereo not drawn) |  | 15 µM | IC50 [2]: > 35 µM
CCc1ccc(OCC(=O)Nc2ccc(C)cc2Br)cc1 |  | 23 µM | IC50 [2]: > 55 µM

The next lines start with results.

IC50 [1] | Compound | IC50 (HL-60) | also measured
49 µM | CCc1ccc(/C=C2\SC(=S)NC2=O)cc1 | 35 µM | 
4.6 µM | CCCN1C(=O)/C(=C/c2ccc(CC)cc2)SC1=S |  | 
